The values below come from ChEMBL document CHEMBL1287697, “Receptor agonists of macrophage migration inhibitory factor” (Bioorg Med Chem Lett, 2010).

Experiment [1] deals with T1, MIF/CD74 (Macrophage migration inhibitory factor and HLA-DR antigens-associated invariant chain) (Homo sapiens, UniProt P04233+P14174).
T1 sequence (P14174 whole entry): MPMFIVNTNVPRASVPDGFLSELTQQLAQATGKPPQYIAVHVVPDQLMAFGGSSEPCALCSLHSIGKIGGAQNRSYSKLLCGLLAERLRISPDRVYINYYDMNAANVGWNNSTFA
T1 sequence (P04233 whole entry): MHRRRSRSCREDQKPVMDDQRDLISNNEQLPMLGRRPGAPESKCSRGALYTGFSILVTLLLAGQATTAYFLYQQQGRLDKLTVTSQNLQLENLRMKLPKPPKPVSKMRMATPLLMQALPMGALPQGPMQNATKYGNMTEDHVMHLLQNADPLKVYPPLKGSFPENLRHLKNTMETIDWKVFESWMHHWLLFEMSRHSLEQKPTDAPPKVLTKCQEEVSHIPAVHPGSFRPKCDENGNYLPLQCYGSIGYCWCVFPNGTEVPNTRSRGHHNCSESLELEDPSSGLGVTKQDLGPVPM
Description: (§1) Inhibition of human biotinylated MIF/CD74 interaction. It is filed as protein assay.

In experiment [2] the target is T2, MIF/CD74 (Macrophage migration inhibitory factor and HLA-DR antigens-associated invariant chain) (Homo sapiens, UniProt P14174+P04233).
T2 sequence (P14174 whole entry): T1 sequence (P14174 whole entry)
T2 sequence (P04233 whole entry): T1 sequence (P04233 whole entry)
The experiment is described as §1. The experiment is classed as protein assay.

Experiment [3] deals with T3, MIF/CD74 (Macrophage migration inhibitory factor and HLA-DR antigens-associated invariant chain) (Homo sapiens) (UniProt P14174+P04233). Description: Binding affinity to human biotinylated MIF/CD74 at 150 nM. It is filed as protein assay.
Experiment [4] concerns the target T3, MIF/CD74 (Macrophage migration inhibitory factor and HLA-DR antigens-associated invariant chain) (Homo sapiens). Put plainly: Activation of human biotinylated MIF/CD74. It is filed as protein assay.
For experiment [5], the target named is T4, Macrophage migration inhibitory factor (Homo sapiens) (UniProt P14174).
T4 sequence (whole entry): T1 sequence (P14174 whole entry)
Put plainly: Induction of MIF-dependent ERK1/2 phosphorylation in human fibroblast after 30 mins by Western blotting.

Experiment [6] deals with T4, Macrophage migration inhibitory factor (Homo sapiens). Description: Agonist activity at human MIF tautomerase using 4-hydroxyphenylpyruvate as substrate at 100 uM. The experiment is classed as functional.
The target of experiment [7] is T3, MIF/CD74 (Macrophage migration inhibitory factor and HLA-DR antigens-associated invariant chain) (Homo sapiens). The description is as §1. The experiment is classed as protein assay.
The target is the same in experiment [8]. Put plainly: Binding affinity to human biotinylated MIF/CD74 at 500 nM. The experiment is classed as protein assay.
Experiment [9] shares this target. Put plainly: Binding affinity to human biotinylated MIF/CD74 at 100 nM. The experiment is classed as protein assay.
Experiment [10] addresses T5, Macrophage migration inhibitory factor (Homo sapiens, UniProt P14174).
T5 sequence (P14174 whole entry): T1 sequence (P14174 whole entry)
Put plainly: (§2) Inhibition of human MIF tautomerase activity using 4-hydroxyphenylpyruvate as substrate. In outline:
(§3)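 Recombinant human MIF tautomerase activity with 4-hydroxyphenylpyruvate as substrate. Compounds were tested between 1 nM and 1 mM. Where inhibition plateaued below 50%, the maximum percent inhibition was reported.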

Experiment [11] addresses T4, Macrophage migration inhibitory factor (Homo sapiens). Put plainly: Inhibition of MIF-dependent ERK1/2 phosphorylation in human fibroblast after 30 mins by Western blotting. Put shortly: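 MIF-dependent ERK1/2 phosphorylation was measured in human fibroblasts. Phospho-ERK1/2 and total ERK1/2 were detected by western blot. The phospho/total ratio was determined by densitometry across three separate experiments.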

For experiment [12] the target is unchanged. Described as §2. In outline:
as §3

The source made the active and inactive calls. The rule behind the calls is not given here.

In experiment [1], `COc1cccc(Cn2cc(-c3ccc(O)cc3)nn2)c1` registered an IC50 of 50 µM. Regarding `Cc1cccc(Cn2cc(-c3ccc(O)cc3)nn2)c1`, in [2], the IC50 result is given as “Not Active”. As to `Oc1ccc(-n2cc(-c3cncc4ccccc34)nn2)cc1`, the Activity in experiment [3] was 100%; in experiment [4], 39%. In addition, the result in experiment [5] and in experiment [6] was Active. `COc1ccc(Cc2cn(-c3ccc(O)cc3)nn2)cc1OC` gave an Imax in experiment [7] of 22%. With `Oc1ccc(-n2cc(Cc3ccccc3)nn2)cc1`, the IC50 in experiment [1] came out at 3.5 µM.

`COc1ccccc1Cn1cc(-c2ccc(O)cc2)nn1`: the Activity in experiment [4] came to 31%; in experiment [8], 40%. Further, the result in experiment [5] and in experiment [6] was Active. In the case of `Oc1ccc(-n2cc(-c3cccnc3)nn2)cc1`, the Activity came out at 100% in [9] and 23% in experiment [4]. The outcome in [5] and in [6] was Active. Consider `COC(=O)c1cccc(Cn2cc(-c3ccc(O)cc3)nn2)c1`, for which the IC50 worked out at 1.2 µM in experiment [1] and 2.5 µM in experiment [10] (read-out: IC50). `Oc1ccc(-n2cc(-c3cccc4ccccc34)nn2)cc1`: the IC50 result in [2] is “Not Active”. On to `COc1cccc(Cn2cc(-c3ccc(O)cc3)nn2)c1OC`, for which the IC50 in experiment [1] amounted to 0.9 µM; in [10] (read-out: IC50), 0.75 µM. Besides, the inhibition result in experiment [11] is “Active”. In the case of `Oc1ccc(Cc2cn(-c3ccc(O)cc3)nn2)cc1`, the Imax in [7] was 23%. For the same molecule, the IC50 in experiment [10] (read-out: IC50) came to 690 µM. `Oc1ccc(-n2cc(Cc3cccc(O)c3)nn2)cc1`: the IC50 entry in [2] and in experiment [10] was “Not Active” in each case. Turning to `O=C(O)c1cccc(Cn2cc(-c3ccc(O)cc3)nn2)c1`, in experiment [2], the 50% inhibitory concentration (IC50) result is given as “Not Active”. As for `Cc1cccc(Cc2cn(-c3ccc(O)cc3)nn2)c1`, the Imax in experiment [7] came to 30%. Consider `Oc1ccc(-n2cc(Cc3ccccc3O)nn2)cc1`, for which, in [7], the Imax came to 9%. Further, in [10] (read-out: IC50), the IC50 stood at 1000 µM. For `Oc1ccc(-c2cn(-c3cncc4ccccc34)nn2)cc1`, in [7], the Imax came out at 12%. Molecule `Oc1ccc(-c2cn(Cc3cccnc3)nn2)cc1` returned an Imax in experiment [7] of 20%.

Turning to `COc1cccc(Cc2cn(-c3ccc(O)cc3)nn2)c1OC`, the IC50 result in experiment [2] is listed as “Not Active”.

As to `Oc1ccc(-c2cn(Cc3ccccn3)nn2)cc1`, the Imax in experiment [7] is 30%.

For the molecule `Cc1ccccc1Cn1cc(-c2ccc(O)cc2)nn1`, the IC50 entry in [2] is listed as “Not Active”.

Molecule `Oc1ccc(-c2cn(-c3cccc4ccccc34)nn2)cc1` returned an Imax in experiment [7] of 23%. For the molecule `COc1ccccc1Cc1cn(-c2ccc(O)cc2)nn1`, the Imax in experiment [7] is 14%; in [12], 35%. Take `Oc1ccc(-c2cn(Cc3ccccc3)nn2)cc1`: the IC50 entry in experiment [2] is “Not Active”. For the molecule `COc1ccc(Cc2cn(-c3ccc(O)cc3)nn2)cc1`, in [7], the Imax was 36%. In turn, `Oc1ccc(-c2cn(-c3cccnc3)nn2)cc1` came in with an Imax in experiment [7] of 16%.

With `COc1cccc(Cc2cn(-c3ccc(O)cc3)nn2)c1`, the Imax in experiment [7] came out at 8%; in experiment [12], 40%. Take `COc1ccc(Cn2cc(-c3ccc(O)cc3)nn2)cc1`: in [2], the IC50 entry is on record as “Not Active”.
